This is an account of results in ChEMBL document CHEMBL1811758, “Inhibition of monoamine oxidase by C5-substituted phthalimide analogues” (Bioorg Med Chem, 2011).

What is called inhibition is the relative decrease from the control value, in per cent. By IC50 is commonly meant the concentration that inhibits the measured activity by half. As a reminder, the Ki is the dissociation constant of the complex between target and ligand, obtained from inhibition or displacement.

Data set [1] deals with T1, Amine oxidase [flavin-containing] A (Homo sapiens, UniProt P21397).
T1 sequence (P21397 whole entry): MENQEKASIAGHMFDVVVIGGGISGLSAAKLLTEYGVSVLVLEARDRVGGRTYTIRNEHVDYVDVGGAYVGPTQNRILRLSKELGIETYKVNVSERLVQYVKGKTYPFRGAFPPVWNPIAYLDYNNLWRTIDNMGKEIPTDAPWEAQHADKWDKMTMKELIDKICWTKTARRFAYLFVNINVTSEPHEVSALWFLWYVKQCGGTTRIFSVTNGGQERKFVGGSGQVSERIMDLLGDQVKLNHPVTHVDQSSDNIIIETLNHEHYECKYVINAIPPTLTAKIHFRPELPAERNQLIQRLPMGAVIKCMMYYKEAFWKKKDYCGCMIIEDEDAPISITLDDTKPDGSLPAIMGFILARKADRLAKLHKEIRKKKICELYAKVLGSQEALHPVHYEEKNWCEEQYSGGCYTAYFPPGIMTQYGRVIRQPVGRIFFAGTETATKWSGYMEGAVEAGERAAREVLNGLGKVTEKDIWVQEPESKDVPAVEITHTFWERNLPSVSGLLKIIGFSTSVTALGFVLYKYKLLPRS
Kind of data set: Inhibition of human recombinant MAOA expressed in insect cells using kynuramine substrate at 100 uM by fluorescence spectroscopy. A digest of the protocol:
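MAO-A (insect-cell microsomes) was incubated with kynuramine (45 µM final) for 20 min at 37 °C in isotonic phosphate buffer, pH 7.4, with inhibitor at a maximum tested concentration of 100 µM. The reaction was stopped with NaOH, and 4-hydroxyquinoline was read fluorometrically (ex 310/em 400 nm). Percent inhibition is the mean of duplicates.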

The target of data set [2] is T2, Amine oxidase [flavin-containing] B (Homo sapiens, UniProt P27338).
T2 sequence (P27338 whole entry): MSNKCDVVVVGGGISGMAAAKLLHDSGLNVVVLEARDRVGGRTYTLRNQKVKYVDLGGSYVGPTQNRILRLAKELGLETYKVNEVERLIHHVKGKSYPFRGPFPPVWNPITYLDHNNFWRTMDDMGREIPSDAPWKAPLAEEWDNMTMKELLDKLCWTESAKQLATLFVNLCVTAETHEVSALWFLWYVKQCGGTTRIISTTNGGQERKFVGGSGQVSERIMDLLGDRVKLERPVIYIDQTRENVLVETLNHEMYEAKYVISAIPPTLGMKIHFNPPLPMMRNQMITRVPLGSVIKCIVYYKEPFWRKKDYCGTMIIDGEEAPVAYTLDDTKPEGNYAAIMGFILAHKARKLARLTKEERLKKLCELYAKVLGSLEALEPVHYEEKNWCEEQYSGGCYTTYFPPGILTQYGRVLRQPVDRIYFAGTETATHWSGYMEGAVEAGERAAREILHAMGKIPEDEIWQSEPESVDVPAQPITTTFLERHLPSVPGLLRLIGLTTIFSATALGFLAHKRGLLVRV
Kind of data set: Inhibition of human recombinant MAOB expressed in insect cells using kynuramine substrate at 100 uM by fluorescence spectroscopy. A digest of the protocol:
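Single-point MAO-B assay: inhibitor at a maximum of 100 µM, kynuramine 30 µM final, 20 min at 37 °C in isotonic 100 mM potassium phosphate, pH 7.4. NaOH was added to stop the reaction, and 4-hydroxyquinoline was measured by fluorescence (ex 310/em 400 nm). Duplicate determinations were made, with percent inhibition reported.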

In data set [3] the target is T1, Amine oxidase [flavin-containing] A. Kind of data set: Inhibition of human recombinant MAOA expressed in insect cells using kynuramine substrate by fluorescence spectroscopy.
The target in data set [4] is T2, Amine oxidase [flavin-containing] B. Kind of data set: Inhibition of human recombinant MAOB expressed in insect cells using kynuramine substrate by fluorescence spectroscopy.
The target of data set [5] is T1, Amine oxidase [flavin-containing] A. Kind of data set: Inhibition of human recombinant MAOA expressed in insect cells using kynuramine substrate using Cheng and Prusoff equation by fluorescence spectroscopy.
Data set [6] deals with T2, Amine oxidase [flavin-containing] B. Kind of data set: Inhibition of human recombinant MAOB expressed in insect cells using kynuramine substrate using Cheng and Prusoff equation by fluorescence spectroscopy.
Data set [7] is filed under the species Homo sapiens. Kind of data set: Selectivity index, ratio of Ki for human recombinant MAOA to Ki for human recombinant MAOB. The essentials:
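Recombinant human MAO-A and MAO-B from baculovirus-infected insect-cell microsomes. Kynuramine at 45 µM (A) or 30 µM (B) final, in 100 mM potassium phosphate pH 7.4 made isotonic with KCl. 37 °C for 20 min, stopped with NaOH; 4-hydroxyquinoline fluorescence read at ex 310/em 400 nm. IC50 from 9–10 concentrations, duplicate. Ki = IC50/(1+[S]/Km), Km 16.1 (A), 22.7 µM (B); ratio Ki(A)/Ki(B).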

Data set [8] addresses T1, Amine oxidase [flavin-containing] A. Kind of data set: Time dependent inhibition of human recombinant MAOA expressed in insect cells at 13.42 uM preincubated 0 to 60 mins before kynuramine substrate addition by fluorescence spectroscopy. The essentials: (§1)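 Enzyme (0.03 mg/mL) was preincubated with inhibitor for 0, 15, 30 or 60 min at 37 °C in isotonic 100 mM potassium phosphate, pH 7.4. Preincubation inhibitor was 13.42 µM for MAO-A and 5.00 µM for MAO-B. Kynuramine was then added (45 µM for MAO-A, 30 µM for MAO-B), giving final enzyme 0.015 mg/mL and final inhibitor 6.71 µM (A) or 2.5 µM (B). After 15 min at 37 °C and NaOH stop, 4-hydroxyquinoline fluorescence was read, in triplicate.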

For data set [9], the target named is T2, Amine oxidase [flavin-containing] B. Kind of data set: Time dependent inhibition of human recombinant MAOB expressed in insect cells at 5 uM preincubated 0 to 60 mins before kynuramine substrate addition by fluorescence spectroscopy. The essentials: as §1
The target of data set [10] is T1, Amine oxidase [flavin-containing] A. Kind of data set: Reversible inhibition of human recombinant MAOA expressed in insect cells using kynuramine substrate by Lineweaver-Burk plot. A digest of the protocol: (§2)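 Kynuramine at 15, 30, 60 and 90 µM; MAO-A at 0.015 mg/mL in the reaction; inhibitor at 0, 1.7, 3.4 and 6.8 µM. Reactions ran in isotonic potassium phosphate (100 mM, pH 7.4) at 37 °C for 20 min and were stopped with NaOH. Initial rates were read by 4-hydroxyquinoline fluorescence (ex 310/em 400 nm) and plotted double-reciprocally.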

The target of data set [11] is T2, Amine oxidase [flavin-containing] B. Kind of data set: Reversible inhibition of human recombinant MAOB expressed in insect cells using kynuramine substrate by Lineweaver-Burk plot. A digest of the protocol:
(§3)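 Initial MAO-B rates (0.015 mg/mL enzyme) were measured at kynuramine 15, 30, 60 and 90 µM, without inhibitor and with 0.625, 1.25 or 2.5 µM inhibitor. Incubation was 20 min at 37 °C in isotonic 100 mM potassium phosphate, pH 7.4, followed by NaOH stop. 4-Hydroxyquinoline fluorescence (ex 310/em 400 nm) was read, and Lineweaver–Burk plots were drawn.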

Data set [12] addresses T1, Amine oxidase [flavin-containing] A. Kind of data set: Competitive inhibition of human recombinant MAOA expressed in insect cells using kynuramine substrate by Lineweaver-Burk plot. A digest of the protocol:
as §2

Data set [13] addresses T2, Amine oxidase [flavin-containing] B. Kind of data set: Competitive inhibition of human recombinant MAOB expressed in insect cells using kynuramine substrate by Lineweaver-Burk plot. A digest of the protocol: as §3

As to `O=C1c2ccccc2C(=O)N1Cc1ccccc1`, the “inhibition (INH)” value in data set [1] (100 µM) was “Not Active”. Also, the inhibition at 100 µM in data set [2] was 20.2%.

Turning to `O=C1NC(=O)c2cc(OC/C=C/c3ccccc3)ccc21`, the IC50 was 8990 nM in data set [3] and 46 nM in data set [4]. Further, the values for the Ki in data set [5] and in [6] were 2370 nM and 20 nM, respectively. The Ratio Ki in [7] came out at 120.

On to `O=C1NC(=O)c2cc(Oc3ccccc3)ccc21`, for which the IC50 was 5850 nM in data set [3] and 2490 nM in data set [4]. For the same molecule, the Ki in [5] stood at 1540 nM; in data set [6], 1070 nM. Further, the Ratio Ki in data set [7] amounted to 1. For the same molecule, the TDI entry in [8] and in data set [9] was “Not Active” each time. For the same molecule, the “inhibition (INH)” value in data set [10], in data set [11], in data set [12] and in data set [13] was “Active” each time.

With `O=C1NC(=O)c2cc(Oc3ccc4ccccc4c3)ccc21`, the IC50 in [3] stood at 920 nM; in data set [4], 33 nM. The Ki in data set [5] amounted to 200 nM; in data set [6], 10 nM. Besides, in data set [7], the Ratio Ki worked out at 17.

Turning to `O=C1NC(=O)c2cc(OCCCc3ccccc3)ccc21`, the values for the concentration for half-maximal inhibition (IC50) in data set [3] and in data set [4] were 1730 nM and 50 nM, respectively. In addition, the Ki amounted to 460 nM in data set [5] and 20 nM in data set [6]. In addition, in [7], the Ratio Ki came to 21.

As for `O=C1NC(=O)c2cc(Oc3ccc(Br)cc3)ccc21`, the IC50 in data set [3] was 1080 nM; in [4], 55 nM. Further, the Ki was 285 nM in [5] and 24 nM in [6]. In data set [7], the Ratio Ki amounted to 12.

Consider `O=C1c2ccccc2C(=O)N1c1ccccc1` [N-PHENYL-PHTHALIMIDE], for which the values for the inhibition at 100 µM in [1] and in [2] were 10.5% and 50.3%, respectively.

Take `O=C1NC(=O)c2ccccc21` [PHTHALIMIDE]: the IC50 in data set [4] came to 134000 nM.
